The structures appear in SMILES notation. Activity calls are given as the source filed them. The rule behind the calls is not given here.

Experimental findings from ChEMBL document CHEMBL1811913, “Trimethoxy-chalcone derivatives inhibit growth of Leishmania braziliensis: synthesis, biological evaluation, molecular modeling and structure-activity relationship (SAR)” (Bioorg Med Chem, 2011) are described below.

Data set [1] in a line: Selectivity index, ratio of CC50 for african green monkey Vero cells to IC50 for promastigotes form of Leishmania braziliensis MHOM/BR/75/M2904. In kind it is functional.
The subject of data set [2] is Leishmania braziliensis. Briefly: Antileishmanial activity against promastigotes form of Leishmania braziliensis MHOM/BR/75/M2904 after 72 hrs. Type of data set: functional. The conditions noted are these: MHOM/BR/75/M2904, 72 h. The gist of the method: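 5.0 × 10^6 promastigotes/mL were exposed to 500, 100, 50, 25, 10, 5 and 1 (DMSO ≤1% final) at 28 °C for 72 h, and living parasites were counted in a Neubauer chamber. IC50 came from linear regression, mean ± standard error of three independent experiments.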

Data set [3] is described as follows: Cytotoxicity against african green monkey Vero cells after 72 hrs. The conditions noted are these: chlorocebus sabaeus. Type of data set: cell-based.
The test system of data set [4] is Leishmania braziliensis. Briefly: Antileishmanial activity against promastigotes form of Leishmania braziliensis MHOM/BR/75/M2904 at 50 uM after 72 hrs. Type of data set: functional.
The subject of a further data set is Vero. Briefly: Cytotoxicity against african green monkey Vero cells at 50 uM after 72 hrs. Type of data set: cell-based. As to conditions: chlorocebus sabaeus.
Data set [5] addresses T1, Nitric oxide synthase, inducible (Mus musculus) (UniProt P29477).
T1 sequence (whole entry): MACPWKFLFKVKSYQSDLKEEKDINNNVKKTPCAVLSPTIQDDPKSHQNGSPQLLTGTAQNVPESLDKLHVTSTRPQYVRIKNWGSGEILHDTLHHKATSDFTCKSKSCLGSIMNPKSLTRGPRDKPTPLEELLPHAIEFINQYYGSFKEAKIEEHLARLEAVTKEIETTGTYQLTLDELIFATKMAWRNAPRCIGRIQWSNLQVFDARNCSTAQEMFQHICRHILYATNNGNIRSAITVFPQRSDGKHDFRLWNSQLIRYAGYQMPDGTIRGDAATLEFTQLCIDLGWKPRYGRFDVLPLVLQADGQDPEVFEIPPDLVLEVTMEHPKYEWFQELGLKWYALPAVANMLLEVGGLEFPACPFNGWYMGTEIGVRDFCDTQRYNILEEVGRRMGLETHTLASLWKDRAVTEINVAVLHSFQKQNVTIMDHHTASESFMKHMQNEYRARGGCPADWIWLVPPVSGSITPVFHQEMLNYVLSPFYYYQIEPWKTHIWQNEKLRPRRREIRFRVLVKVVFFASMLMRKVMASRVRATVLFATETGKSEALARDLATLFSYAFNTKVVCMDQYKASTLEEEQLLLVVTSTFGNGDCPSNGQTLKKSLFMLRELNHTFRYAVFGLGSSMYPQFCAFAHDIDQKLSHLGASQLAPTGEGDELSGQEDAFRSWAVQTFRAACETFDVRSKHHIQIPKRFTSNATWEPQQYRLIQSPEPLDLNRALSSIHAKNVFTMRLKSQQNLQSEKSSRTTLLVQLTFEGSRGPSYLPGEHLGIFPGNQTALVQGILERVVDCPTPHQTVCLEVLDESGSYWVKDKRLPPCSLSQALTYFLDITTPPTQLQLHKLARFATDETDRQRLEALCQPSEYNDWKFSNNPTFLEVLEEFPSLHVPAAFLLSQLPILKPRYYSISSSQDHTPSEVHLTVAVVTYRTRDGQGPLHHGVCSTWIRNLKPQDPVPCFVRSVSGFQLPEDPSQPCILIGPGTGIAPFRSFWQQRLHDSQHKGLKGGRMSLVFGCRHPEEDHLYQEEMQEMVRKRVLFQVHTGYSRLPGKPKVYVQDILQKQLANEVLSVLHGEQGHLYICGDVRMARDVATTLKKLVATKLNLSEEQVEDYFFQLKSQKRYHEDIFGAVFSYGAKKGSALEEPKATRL
Briefly: Inhibition of iNOS-mediated LPS-induced nitric oxide production in mouse RAW264.7 cells. Type of data set: cell-based.

As for `COc1cc(O)c(C(=O)/C=C/c2cccc(Cl)c2)c(OC)c1`, in data set [1], the “Ratio CC50/IC50” value came out at 1.8. For the same compound, in the data set with Leishmania braziliensis [2], the half-inhibitory concentration (IC50) (usually the midpoint of a concentration-inhibition curve) was determined as 194 µM. Moreover, in data set [3], the midpoint of cytotoxicity, the CC50 at 72 h, lay at 341 µM.

With `COc1cc(OC)c(C(=O)/C=C/c2ccc(Cl)c(Cl)c2)cc1OC`, the “Ratio CC50/IC50” value in data set [1] stood at 6.1. The compound also yielded a concentration for half-maximal inhibition (IC50) in the data set on Leishmania braziliensis [2] of 148 µM. Besides, it took 906 µM to reach half-maximal cytotoxicity in data set [3] (CC50 at 72 h).

Take `COc1cc(OC)c(C(=O)/C=C/c2ccccc2Cl)cc1OC`: in the data set on Leishmania braziliensis [4], the inhibition entry was “inactive”. Besides, the Activity result in the data set on Vero is given as “Non-toxic”.

As to `COc1cc(OC)c(C(=O)/C=C/c2ccc3c(c2)OCO3)c(OC)c1`, the inhibition entry in the data set with Leishmania braziliensis [4] was “inactive”. For the same compound, in the data set with Vero, the Activity entry is recorded as “Non-toxic”.

Compound `N=C(N)c1ccc(OCCCCCOc2ccc(C(=N)N)cc2)cc1` [PENTAMIDINE] gave a half-inhibitory concentration (IC50) in the data set on Leishmania braziliensis [2] of 6 µM.

Consider `COc1cc(OC)c(C(=O)/C=C/c2cccc(Cl)c2)cc1OC`, for which the “Ratio CC50/IC50” value in data set [1] worked out at 24.8. For the same compound, the IC50 in the data set on Leishmania braziliensis [2] came to 15.4 µM. Moreover, in data set [3], the CC50 (as a rule, the concentration that lowers cell viability or growth by half) at 72 h came out at 382 µM.

As for `COc1cc(OC)c(C(=O)/C=C/c2ccccc2)cc1OC`, in data set [1], the “Ratio CC50/IC50” value was found to be 30.6. In addition, the IC50 with Leishmania braziliensis [2] is 12.8 µM. The same compound registered a CC50 at 72 h in data set [3] of 392 µM.

Consider `COc1cc(OC)c(C(=O)/C=C/c2ccc(Cl)cc2)cc1OC`, for which, in data set [1], the “Ratio CC50/IC50” value came out at 9.4. Moreover, the IC50 with Leishmania braziliensis [2] came out at 29.7 µM. This compound also gave a CC50 at 72 h in data set [3] of 279 µM.

Consider `COc1cccc(/C=C/C(=O)c2cc(OC)c(OC)cc2OC)c1`, for which, in data set [1], the “Ratio CC50/IC50” value was 21.1. For the same compound, the half-maximal inhibitory concentration (IC50) in the data set with Leishmania braziliensis [2] amounted to 14 µM. Half-maximal cytotoxicity in data set [3] (CC50 at 72 h) was put at 295 µM.

Turning to `COc1cc(OC)c(C(=O)/C=C/c2ccccc2Cl)c(OC)c1`, the inhibition entry in data set [5] was “Active”.
